# Bioassay records from PubChem BioAssay.
# DENV2 CPE – DENV2-induced cell death inhibition. DENV2-infected cells, cytopathic effect rescue, plate reader. CPE inhibition, % at 9.99 µM. 350,000 compounds, 1.7% hits; in the data active = CPE inhibition above about 20%, passing the limit was not always enough; tested in BHK-21 cells;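 also: 0% = median of neutral control wells and 100% = median of positive control wells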
# INS-1E GSIS act – GLuc luminescence reporter in INS-1E cells, primary screen for activators of glucose-dependent secretion of insulin; INS-1E GLuc reporter insulin secretion, 2-3 h; activation, % at 16.6 µM; 370,000 compounds, 0.61% hits;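 active = lowest replicate activation of at least 40%, so every replicate reaches that level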;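 also: 0% = median of neutral control wells and 100% = median of IBMX positive control wells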
# ERAP1 HTS inh – blocks human ERAP1 aminopeptidase activity | recombinant ERAP1, Leu-AMC fluorescence, 60 min | inhibition, % at 10.7 µM | 340,000 compounds, 0.15% hits | AID 652197;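 active = mean replicate inhibition of at least 30%, or all replicates individually reaching that 30% level; inactive = mean below 30% and not every replicate reaching it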;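 also: 0% = neutral control wells and 100% = L-leucinethiol positive control wells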
# Target sequence (Q9NZ08 whole entry, looked up): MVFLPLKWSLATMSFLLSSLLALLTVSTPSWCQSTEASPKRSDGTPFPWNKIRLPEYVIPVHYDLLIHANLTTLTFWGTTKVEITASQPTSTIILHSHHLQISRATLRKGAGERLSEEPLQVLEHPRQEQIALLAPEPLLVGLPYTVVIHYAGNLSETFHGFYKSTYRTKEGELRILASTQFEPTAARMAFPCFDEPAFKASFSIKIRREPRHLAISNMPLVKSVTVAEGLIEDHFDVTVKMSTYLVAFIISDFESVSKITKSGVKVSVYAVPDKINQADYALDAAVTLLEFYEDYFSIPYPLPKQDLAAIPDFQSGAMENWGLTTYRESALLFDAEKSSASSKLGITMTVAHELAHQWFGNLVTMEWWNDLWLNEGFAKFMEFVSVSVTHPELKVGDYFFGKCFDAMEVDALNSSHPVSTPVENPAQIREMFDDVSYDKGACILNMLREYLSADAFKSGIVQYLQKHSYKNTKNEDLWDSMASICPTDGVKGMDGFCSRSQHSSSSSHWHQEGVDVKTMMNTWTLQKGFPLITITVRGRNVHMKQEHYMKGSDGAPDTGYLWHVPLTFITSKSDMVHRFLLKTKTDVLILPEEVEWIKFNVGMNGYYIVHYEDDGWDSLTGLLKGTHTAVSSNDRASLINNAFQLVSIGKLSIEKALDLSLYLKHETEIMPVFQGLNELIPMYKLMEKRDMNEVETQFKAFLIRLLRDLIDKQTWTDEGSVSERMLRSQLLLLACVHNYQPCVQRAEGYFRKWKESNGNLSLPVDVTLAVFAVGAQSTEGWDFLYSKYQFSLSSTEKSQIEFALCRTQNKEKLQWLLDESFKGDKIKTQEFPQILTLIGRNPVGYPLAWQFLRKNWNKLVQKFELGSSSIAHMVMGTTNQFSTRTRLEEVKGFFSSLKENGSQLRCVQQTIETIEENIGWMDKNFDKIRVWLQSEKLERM
# E-sel inducer – E-selectin induction on HUVECs | P16581 | HUVEC E-selectin immunofluorescence imaging; normalized: neutral wells 0, TNF-alpha wells 100 | activation, % at 7.58 µM | 260,000 compounds, 0.37% hits;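 active = mean E-selectin-positive cell signal at least 10% of the positive control, reached in at least 60% of replicates, without over 20% cell loss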
#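 material = human umbilical vein endothelial cells (HUVEC), E-selectin induction | quantity = 3,000 cells/well | medium = EGM-2 growth medium on 0.1% gelatin-coated wells | technique = immunofluorescence imaging | read-out basis = % PE-positive cells | control set = TNF-alpha positive control, DMSO neutral control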
# CFTR F508del cor – correctors of CFTR F508del function in bronchial epithelial cells; AID 720511; CFBE cells, YFP halide quenching; stimulated with forskolin plus potentiator P3; % fluorescence drop versus neutral controls; 350,000 compounds, 0.36% hits; activity (quench increase), % at 7.58 µM;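 active = mean added fluorescence quench of at least 8% versus neutral control, with both replicates also reaching 8%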;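 also: cells transiently co-express mutant CFTR-F508del with the halide-sensitive YFP; corrector assay measuring rescue of mutant channel to the surface after 24 h compound exposure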
# miR-122 sensor – blocks miR-122 activity in Huh7 sensor cells. Huh7 miR-122 Renilla luciferase sensor, 48 h; neutral wells = 0, positive control = 100. activation (reporter increase), % at 12.5 µM. 340,000 compounds, 0.3% hits. AID 602342;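 active = mean replicate activation score at least 90 and every replicate individually at or above 90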;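 also: higher luciferase means less miR-122 activity so hits act as miR-122 inhibitors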
# * = called active by the depositor; ? = inconclusive; · = not tested or not shown; [ ] = dose if it differs, or a comment. The list is not random: actives were taken first. Their share in the collection is about 2.6%.
SMILES,DENV2 CPE,INS-1E GSIS act,ERAP1 HTS inh,E-sel inducer,CFTR F508del cor,miR-122 sensor
CCS(=O)(=O)NCC[C@@H]1CC[C@@H](NC(=O)C2CCOCC2)[C@@H](CO)O1,-0.6,7.4,-0.8,0.0,0.8,·
CCc1cccc(NS(=O)(=O)c2ccc3c(c2)oc(=O)n3C)c1,·,·,·,·,·,50.9
Cc1cc(C(=O)Nc2cccc3c2O[C@@H](CN(C)CC2CCCCC2)[C@@H](C)CN([C@H](C)CO)C3=O)n(C)n1,-2.1,6.7,-0.3,15.0,2.9,96.5*[16.7 µM]
C[C@@H]1CN([C@H](C)CO)C(=O)Cc2cc(NC(=O)Nc3ccc(C(F)(F)F)cc3)ccc2O[C@H]1CN(C)Cc1ccc(C(=O)O)cc1,24.2*,15.3,1.7,·,-0.8,-6.1[16.7 µM]
C/C=C/c1cnc2c(c1)C(=O)N([C@H](C)CO)C[C@H](C)[C@H](CN(C)S(=O)(=O)c1ccccc1)O2,79.5*,-6.5,-0.3,-0.1,2.1,7.8[16.7 µM]
CCCN(C)C[C@H]1Oc2ncc(Br)cc2C(=O)N([C@H](C)CO)C[C@H]1C,-0.8,-12.8,-0.2,-0.2,5.9,-2.3[16.7 µM]
CCCNC(=O)N1C[C@H](C)[C@H](OC)CN(C)C(=O)c2cc(NC(=O)C3CCC3)ccc2OC[C@H]1C,·,-2.0,·,-0.2,-0.8,-25.9[16.7 µM]
CCOC(=O)CN1C(=O)[C@]2(OCCC=C[C@H]2C)c2ccccc21,-3.9,350.8*,-2.4,-0.1,-2.5,·
COc1ccc(S(=O)(=O)N2CC[C@@H]3[C@H](CO)N(C)c4ccc(-c5ccc(F)cc5)cc4[C@@H]32)cc1,-21.3,-39.5,0.2,0.0,10.6*,?
O=C(COC(=O)c1ccco1)Nc1ccc2[nH]c(=O)[nH]c2c1,14.0,9.8,-2.7,·,2.0,·
COc1cccc(-c2sc3ccc(OC)cc3c2-c2ccc(OCCN(C)C)cc2)c1,-16.1,131.5*,-0.8,·,0.4,·
CCc1ccc(/C=N/NC(=S)NCCc2ccccc2)cc1,·,40.6*,·,·,·,4.6
COc1ccc(CN2CC3(CCN(Cc4ccccn4)CC3)c3c(n(C)c4cc(OC)ccc34)[C@@H]2CO)cc1,0.1,-21.1,·,-0.3,-1.9,·
COc1ccc2c3c(n(C)c2c1)[C@@H](CO)N(C(=O)c1ccccn1)CC31CCN(C(=O)Cc2ccccc2)CC1,-6.8,-3.2,0.7,-0.1,2.2,·
Cc1cc(C(=O)CN2CCN(CC(=O)Nc3ccc(F)cc3)CC2)c(C)n1C1CC1,16.4,7.3,1.3,0.0,22.6*,·
CN(C(=O)c1ccccc1OC1CCN(S(C)(=O)=O)CC1)C1CCOC1 (stereo not drawn),-3.6,11.9,1.9,·,8.5*,·
CC1CN(C2=CC(=O)CCC2)CC(C)O1 (stereo not drawn),21.2*,-7.9,-1.3,-0.2,-1.8,·
COc1ccc(CCC(=O)OCC(=O)Nc2ccc3[nH]c(=O)[nH]c3c2)cc1,-1.6,45.1*,-2.8,0.4,0.9,·
CCC(=O)Nc1ccc2c(c1)C(=O)N(C)[C@@H]1CC[C@@H](CC(=O)N3CCc4ccccc4C3)O[C@@H]1CO2,-3.4,-12.6,-1.8,0.2,-0.1,-2.7[16.7 µM]
N#C/C(=C\c1cn(CCOc2ccccc2)c2ccccc12)C(=O)NCc1cccs1,·,98.8*,·,·,·,3.7
Cc1ccc(S(=O)(=O)N[C@H]2CC[C@H](CCNC(=O)CN3CCOCC3)O[C@H]2CO)cc1,8.0,6.2,1.3,-1.4,-0.9,·
COc1ccc(NC(=O)C(OC(=O)c2cnc(C)cn2)c2ccccc2)cc1Cl (stereo not drawn),74.5*,4.3,-2.9,·,-7.1,34.5
COc1cccc(NC(=O)N[C@H]2C=C[C@H](CC(=O)NCc3ccccn3)O[C@H]2CO)c1,29.1*,5.9,-2.9,0.8,0.2,·
C[C@H]1CN([C@@H](C)CO)C(=O)c2cc(/C=C/c3ccccc3)cnc2O[C@@H]1CN(C)C(=O)C1CC1,·,-21.8,·,-0.2,2.0,-4.9[16.7 µM]
C[C@@H]1CN([C@H](C)CO)C(=O)c2cc(NC(=O)c3ccncc3)ccc2O[C@H]1CN(C)Cc1ccccc1,4.9,11.4,0.6,-0.3,-1.6,10.9[16.7 µM]
SMILES,DENV2 CPE,INS-1E GSIS act,ERAP1 HTS inh,E-sel inducer,CFTR F508del cor,miR-122 sensor
C[C@@H]1CN([C@H](C)CO)C(=O)Cc2cc(NC(=O)Cc3cn(C)c4ccccc34)ccc2O[C@@H]1CN(C)C(=O)Nc1cccc2ccccc12,45.0*,-7.7,-1.1,0.0,0.5,23.0[16.7 µM]
Cc1cc(C)c(C)c(S(=O)(=O)N2CCN(CC(=O)Nc3ccc([N+](=O)[O-])cc3)CC2)c1C,·,122.4*,·,0.1,·,·
CCOc1ccc(CCNC(=O)COC(=O)c2cccnc2SC)cc1OCC,10.8,55.4*,2.3,·,-3.3,·
C=CC[C@H](CC(=O)NCCO)C(=O)NCCOC(=O)[C@@H](CC=C)Cc1ccc(F)cc1,46.9*,1.9,-1.3,0.1,-1.3,-0.8
COc1ccc(S(=O)(=O)Nc2ccc3c(c2)C(=O)N([C@@H](C)CO)C[C@H](C)[C@@H](CN(C)C(=O)C2CCCCC2)OCCCC[C@H](C)O3)cc1,3.0,-30.4,-0.1,0.5,-4.9,3.6[16.7 µM]
Cc1cccc(C)c1NC(=O)CN(C)C(=O)c1ccc(-n2cncn2)c([N+](=O)[O-])c1,-6.9,1.0,-1.2,49.8*,-1.8,-3.1
CO[C@@H]1CN(C)C(=O)c2cc(NC(=O)c3cc(C)on3)ccc2OC[C@H](C)N(C(=O)C2CC2)C[C@H]1C,21.4*,1.1,-0.6,0.2,-0.6,-3.2[16.7 µM]
Cc1ccccc1CN(C)Cc1cc(=O)oc2c(C)c(C)ccc12,-1.1,92.8*,-1.6,2.4,-1.3,·
CN1[C@@H]2c3ccc(-c4cccnc4)c(=O)n3C[C@@H]2[C@@H](CO)[C@@H]1C(=O)NCC1CCCCC1,0.2,0.8,-5.5,-0.5,·,·
CCOc1ccc(CCNC(=O)Nc2ccccc2C)cc1OCC,2.9,9.2,0.7,·,0.2,·
Cc1noc(C)c1NC(=O)Nc1cccc2c1O[C@@H](CN(C)Cc1ccc(Cl)c(Cl)c1)[C@@H](C)CN([C@H](C)CO)C2=O,0.0,-3.2,0.6,-2.9,-2.2,114.1*[16.7 µM]
O=S(=O)(Cc1ccccc1)N1CCCCN2[C@H](C1)[C@@H](c1ccc(C#Cc3ccccc3)cc1)[C@@H]2CO,-9.8,15.5,0.2,-0.6,8.0*,32.0[16.7 µM]
COCC#Cc1ccc2c(c1)O[C@H](CN(C)Cc1ccccc1)[C@H](C)CN([C@H](C)CO)S2(=O)=O,1.7,9.0,5.6,0.1,0.6,8.6[16.7 µM]
CCC(C)Sc1nc2c(c(=O)[nH]c(=O)n2C)n1Cc1ccc(Cl)cc1 (stereo not drawn),·,·,·,·,·,-7.9
